As a reminder, the solubility is the concentration that dissolves in the medium under given conditions. Higher therefore signals much dissolved substance. Broadly, the half-life is how long it takes for the measured level to halve. A higher half-life goes with slow loss. The EC50 is the concentration that produces a half-maximal response. Lower therefore signals greater potency. For orientation: EC90 means the point of the concentration-response curve where the effect stands at 90%. A higher EC90 goes with a need for much substance. One may read the Cmax as the maximum level reached in the sampled fluid or tissue. The fraction unbound is free concentration divided by total concentration. As usually defined, the AUC is the area under the concentration-time curve, a measure of exposure.

≈ marks a conversion by molar mass, not a printed value. Calls of active or inactive are those of the source. The calls are words filed in the database; no cut-off is given here. A value given as a limit tells only on which side of the number the result lay.

A short description of series [1]: Solubility of the compound in PBS at pH 7.4 at 50 uM after overnight incubation by LC-MS/MS method. In kind it is physicochemical. The procedure, abridged: (§1)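 Solubility measured at pH 7.4, 6.5 and 2.0.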
Series [2] is described as follows: Half life in mouse liver microsomes by LC-MS/MS method. In kind it is ADME, microsome. In outline:
(§2)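 Incubation with mouse liver microsomes, run in duplicate. Testosterone and dextromethorphan included as controls in each assay.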
Background: Liver microsomes are vesicles of endoplasmic reticulum, rich in cytochrome P450 enzymes.

The test system of series [3] is Trypanosoma cruzi. The experiment in a line: Antitrypanosomal activity against bioluminescent PpyRE9h expressing Trypanosoma cruzi Tulahuen […] infected subcutaneously in BALB/c mouse assessed as suppression of Trypanosoma cruzi infection at 50 mg/kg, po twice daily for 5 days measured after 6 weeks by IVIS imaging analysis. In kind it is functional, organism-based. The procedure, abridged:
(§3)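 Balb/c mice infected SC on day 0 with 2x10^4 T. cruzi Tulahuen trypomastigotes expressing red-shifted luciferase (PpyRE9h). Oral dosing at 50 mg/kg twice daily on days 7-11 post-infection. D-luciferin (120 mg/kg) injected SC, mice anesthetized and imaged by IVIS 10-15 min later, at time points out to 42 days. Mice observed for toxicity.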

Series [4] in a line: Cytotoxicity against human CRL8155 cells after 48 hrs by Alamar Blue-based assay. The class given is cell-based. The following applies: CRL8155, 48 h. In outline:
(§4)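 Cytotoxicity tested against human lymphoblasts CRL-8155 and hepatocytes HepG2. Highest concentration tested was 50 µM.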
(In general: The colour change of resazurin is a common sign of viable cells or microbes.)

The subject of a further series is Mus musculus. The series is described as follows: Toxicity in BALB/c mouse infected with bioluminescent PpyRE9h expressing Trypanosoma cruzi Tulahuen […] at 50 mg/kg, po twice daily for 5 days measured after 6 weeks. In kind it is organism-based. The following applies: in vivo, 1008 h. The procedure, abridged: as §3
The nature of series [5]: Plasma concentration in Swiss Webster mouse at 5 mg/kg, ip after 1 hr by LC-MS/MS analysis. In kind it is ADME, organism-based. In outline: (§5)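 Mice in groups of three got a single 5 mg/kg ip dose. Animals were sacrificed 1 h postdose, and brain and plasma were collected for analysis. Brain:plasma ratio was calculated from the mean concentrations.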
Series [6] in a line: Solubility of the compound in HCl at pH 2.0 at 50 uM after overnight incubation by LC-MS/MS method. In kind it is physicochemical. The procedure, abridged: as §1
The nature of series [7]: Ratio of drug level in Swiss Webster mouse brain to plasma at 5 mg/kg, ip measured after 1 hr by LC-MS/MS analysis. In kind it is ADME, organism-based. The note with it: read-out: BPR. In outline: as §5
For series [8], the system named is Trypanosoma brucei brucei. The series is described as follows: Antitrypanosomal activity against Trypanosoma brucei brucei BF427 after 48 hrs by Alamar Blue-based assay. The following applies: BF427, 48 h. In kind it is functional.
A short description of series [9]: Cmax in Swiss Webster mouse at 50 mg/kg, po by LC-MS/MS analysis. Also noted: dose 50 mg/kg, route oral. In kind it is ADME, organism-based. The note with it: in vivo. In outline: (§6)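 Oral single dose of 50 mg/kg to mice (n=3). Blood sampled at time points up to 24 h. Cmax and AUC reported as average ± SEM.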
Series [10] can be described thus: Protein binding in Swiss Webster mouse plasma assessed as drug recovery at 2 uM by LC-MS/MS analysis. The following applies: read-out: Drug recovery. In kind it is ADME, cell-free. In outline: (§7)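 Plasma protein binding measured in 100% mouse plasma, giving % recovery and % fraction unbound. Propranolol control included in every experiment.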
For the next series, the system named is Liver. The experiment in a line: Stability of the compound in mouse liver microsomes assessed as compound remaining by LC-MS/MS method. The class given is ADME, microsome. The procedure, abridged:
as §2

Series [11] is described as follows: Fraction unbound in Swiss Webster mouse plasma at 2 uM by LC-MS/MS analysis. The class given is ADME, cell-free. The procedure, abridged:
as §7

A short description of series [12]: Plasma concentration in BALB/c mouse subcutaneously infected with bioluminescent PpyRE9h expressing Trypanosoma cruzi Tulahuen […] at 50 mg/kg, po twice daily measured 1 hr post seventh dose. The class given is ADME, organism-based. In outline: (§8)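 Infected Balb/c mice on the twice-daily 50 mg/kg oral regimen. Tail blood collected at the 7th dose, immediately before and 1 h and 6 h after administration (n=3).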

Series [13] can be described thus: Plasma concentration in BALB/c mouse subcutaneously infected with bioluminescent PpyRE9h expressing Trypanosoma cruzi Tulahuen tryptomastigotes at 50 mg/kg, po twice daily measured 6 hrs post seventh dose. In kind it is ADME, organism-based. The procedure, abridged:
as §8

Series [14] is described as follows: Drug level in Swiss Webster mouse brain at 5 mg/kg, ip after 1 hr by LC-MS/MS analysis. The note with it: read-out: Drug uptake. In kind it is ADME, organism-based. In outline: as §5
Series [15] can be described thus: Plasma concentration in BALB/c mouse subcutaneously infected with bioluminescent PpyRE9h expressing Trypanosoma cruzi Tulahuen […] at 50 mg/kg, po twice daily measured immediately before seventh dose.
A short description of series [16]: AUC in Swiss Webster mouse at 50 mg/kg, po by LC-MS/MS analysis. The note with it: in vivo. In kind it is ADME, organism-based. The procedure, abridged:
as §6

The subject of a further series is HepG2. The experiment in a line: Cytotoxicity against human HepG2 cells after 48 hrs by Alamar Blue-based assay. The class given is cell-based. The following applies: HepG2, 48 h. In outline: as §4
A short description of series [17]: Solubility of the compound in PBS at pH 6.5 at 50 uM after overnight incubation by LC-MS/MS method. The class given is physicochemical. The procedure, abridged:
as §1

Series [18] deals with Trypanosoma cruzi. The experiment in a line: Antitrypanosomal activity against Trypanosoma cruzi Tulahuen amastigotes infected in mouse 3T3 cells after 6 days by beta galactosidase reporter asay. The class given is functional, cell-based. The note with it: NIH3T3, 144 h.

Turning to `O=C(Nc1cc2nc(-c3ccc(F)c(F)c3)cn2cn1)N1CC[C@H](F)C1`, the solubility at 50 µM stood at 2.1 µM (≈ 0.759 µg/mL) in series [1], 1.6 µM (≈ 0.578 µg/mL) in series [6] and 2.4 µM (≈ 0.867 µg/mL) in series [17]. This molecule had a half-life in [2] above 1 h. Moreover, in the series on Trypanosoma cruzi [3], the result was Active. In addition, the EC50 in series [4] is above 50000 nM; in series [8], 20 nM; in the series on HepG2 it was above 50000 nM; in the series with Trypanosoma cruzi [18], 90 nM. Also, in the series on Mus musculus, the Activity result is “Non-Toxic”. Further, the concentration at 1 h in series [5] came out at 1.31 µM; in [12], 9 µM; in series [14] it was 1.12 µM. Besides, the Kp at 1 h in series [7] stood at 0.856. The EC90 in [8] turned out to be 50 nM; in the series on Trypanosoma cruzi [18] it was 150 nM. The same molecule yielded a Cmax in [9] of 5.7 µM. Besides, in series [10], the recovery at 2 µM was determined as 56.1%. For the same molecule, the Stability with Liver came out at 96%. In series [11], the fraction unbound at 2 µM worked out at 0.099. Further, the concentration at 6 h in [13] is 5.8 µM. This molecule also came in with a concentration at 0 hr in series [15] of 4.8 µM. Moreover, the AUC in [16] is 59.8 µM·h.

The record behind these values is ChEMBL document CHEMBL4033772, “New Class of Antitrypanosomal Agents Based on Imidazopyridines” (ACS Med Chem Lett, 2017).
